Assay results taken from ChEMBL document CHEMBL1142294, “Design and synthesis of benzo-lipoxin A4 analogs with enhanced stability and potent anti-inflammatory properties” (Bioorg Med Chem Lett, 2008).

Experiments:
[1] = Stability assessed as rate of NADH formation in presence of eicosanoid oxido-reductase; type: ADME
How it was run: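 Compound at ~15 μM incubated with 50 ng recombinant eicosanoid oxido-reductase in 0.1 M Tris–HCl pH 9.0 with 1 mM NAD⁺, 37 °C, 25 min, while NADH formation was monitored. Initial velocity was taken by linear regression over the linear phase of conversion. Values are means ± SEM, n = 3.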

Mus musculus = assay: Antiinflammatory activity against FVB mouse assessed as inhibition of zymosan-induced neutrophil infiltration at 15 ug/kg, iv relative to control; type: functional
How it was run: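 Male FVB mice, 6–8 weeks old, given 15 μg kg⁻¹ by intravenous bolus into the tail vein in 100 μL sterile saline, then an intraperitoneal injection of zymosan A (1 mg/1 mL). Peritoneal lavage was collected at 2 h, and total leukocytes, PMNs and monocytes were counted. PMN inhibition is relative to zymosan A plus saline vehicle. Values are means ± SEM, n = 5–10.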

Row | SMILES | Stability [1] [µM/min] | inhibition in vivo at 0.015 mg/kg (Mus musculus) [%]
1 | CCCCC[C@@H](O)/C=C/c1ccccc1/C=C/[C@@H](O)[C@@H](O)CCCC(=O)OC | 0.19 | 32.2
2 | COC(=O)CCC[C@H](O)[C@H](O)/C=C/C=C/C=C\C=C\[C@H](O)COc1ccc(F)cc1 |  | 40.5
3 | CCCCC[C@@H](O)/C=C/C=C\C=C\C=C\[C@@H](O)[C@@H](O)CCCC(=O)O | 0.21 | 
4 | CCCCC[C@H](O)/C=C/C=C\C=C\C=C\[C@@H](O)[C@@H](O)CCCC(=O)O [LIPOXIN A4] | 2.42 | 
5 | CCCCC[C@@H](O)/C=C/C=C/c1ccccc1/C=C/[C@@H](O)[C@@H](O)CCCC(=O)OC | 0.14 | 17.3
6 | CCCCCC(O)c1ccccc1/C=C/[C@@H](O)[C@@H](O)CCCC(=O)OC (mixture of isomers) | 0.09 | 22.3
7 | CCCCCC/C=C/c1ccccc1/C=C/[C@@H](O)[C@@H](O)CCCC(=O)OC | 0.04 | 23.9
8 | CCCCC[C@@H](O)/C=C/c1cccc(/C=C/[C@@H](O)[C@@H](O)CCCC(=O)OC)c1 | 0.45 | 32
